Results from PubChem BioAssay.
Activity calls are given as the source filed them.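 Rule for the calls, unless noted: active = GFP response above 150% of the DMSO level; inconclusive = fewer than 70 events counted for a yeast strain; inactive = the rest.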

How the values were obtained:
[1] = RPL19A-GFP modulators, yeast TOR pathway, confirmation, cell-based, S. cerevisiae, flow cytometry, cherry picks, mother/daughter gates (AID 2270;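 active = GFP response below 50% of the DMSO control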); settings: S. cerevisiae RPL19A-GFP strain, 3 h, at 10 µM, stronger effect = lower value, 100 = same GFP as DMSO wells
[2] = LAP4-GFP expression modulators in yeast, confirmation, cell-based, cherry picks, flow cytometry, mother/daughter gates (AID 2271;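 active = GFP response above 150% of the DMSO control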;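 note: ratio of sample to DMSO plate mean so 100% equals DMSO level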); settings: S. cerevisiae LAP4-GFP strain, 3 h, at 10 µM, stronger effect = higher value, 100 means same as DMSO control
Summary of the method: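 System: Alexa 633-stained baker's yeast GFP-fusion strain; quantity: 0.2 OD600 cells; timing: compound exposure 3 h at 30 °C, end-over-end rotation; detection: HT flow cytometry, GFP fluorescence channel; measure: per-gate (all, mother, daughter) GFP response vs DMSO; control set: DMSO-only negative wells, rapamycin 400 ng/mL positive wells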

[3] = modulators of MEP2-GFP levels in yeast, confirmation, S. cerevisiae, flow cytometry GFP, cherry picks (AID 2272;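 active = GFP response above 150% of the DMSO control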;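 note: ratio of well signal to plate DMSO mean so 100% equals DMSO level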); settings: S. cerevisiae MEP2-GFP strain, 3 h, at 10 µM, stronger effect = higher value
[4] = AGP1-GFP expression modulators, hit retest, confirmation, cell-based, flow cytometry, S. cerevisiae, cherry picks (AID 2273);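 note: median GFP channel fluorescence over the whole cell population gate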; settings: S. cerevisiae AGP1-GFP strain, 3 h, at 10 µM
[5] = modulators of CIT2-GFP expression in yeast, confirmation, S. cerevisiae, GFP fusion, cherry picks, mother/daughter gates (AID 2274); settings: S. cerevisiae CIT2-GFP strain, flow cytometry, 3 h, at 10 µM, stronger effect = higher value
[6] = measured here: daughter cell gate
[7] = measured here: mother cell gate
[8] = measured here: daughter cell gate response
[9] = measured here: mother cell gate response

SMILES | GFP response vs DMSO [1] | GFP response vs DMSO [1, 6] [%] | GFP response vs DMSO [1, 7] [%] | GFP response relative to DMSO [2] | GFP response relative to DMSO [2, 8] [%] | GFP response relative to DMSO [2, 9] [%] | GFP response vs DMSO [3] | GFP response, % of DMSO [4] | GFP response, % of DMSO [5] | GFP response, % of DMSO [5, 6] [%] | GFP response, % of DMSO [5, 7] [%]
Cc1ccsc1/C=N/Nc1ncc(Cl)cc1Cl | 97% (inactive) | 94.2 | 85.8 | 177% (active) | 107 | 189 | 109% (inactive) | 83.7% (inactive) | 100% (inactive) | 101 | 84.6
O=C(O)Cc1csc(-c2cccc(Oc3ccccc3)c2)n1 | 100% (inactive) | 97.8 | 101 | 105% (inactive) | 98.7 | 106 | 100% (inactive) | 95.4% (inactive) | 93.9% (inactive) | 93.2 | 93.4
CCN(CC)C(=O)c1ccc(-c2cccs2)s1 | 95.4% (inactive) | 94.6 | 96.4 | 107% (inactive) | 106 | 108 | 94.1% (inactive) | 99.9% (inactive) | 98.3% (inactive) | 97.2 | 97.3
O=C(O)c1ccn2c(C(=O)c3ccc(Cl)cc3)c(-c3ccccc3)cc2c1 | 96.2% (inactive) | 92.3 | 99.8 | 114% (inactive) | 107 | 115 | 104% (inactive) | 94.7% (inactive) | 92.1% (inactive) | 89 | 92.1
Cc1ccc(S(=O)(=O)NCC23C=CC(O2)C2C(=O)N(c4ccccc4)C(=O)C23)cc1 (stereo unspecified) | 98.4% (inactive) | 98.9 | 98.7 | 96.7% (inactive) | 97.6 | 97.2 | 102% (inactive) | 99.9% (inactive) | 105% (inactive) | 105 | 104
CC(C)c1ccc2c(c1)C1(NN=C(c3ccccc3)S1)C(=O)N2 (stereo unspecified) | 105% (inactive) | 107 | 104 | 96.2% (inactive) | 95.6 | 98.3 | 100% (inactive) | 95.7% (inactive) | 91.3% (inactive) | 96.5 | 88
COCc1cc(=O)[nH]c(SCCS(=O)(=O)c2ccc(Cl)cc2Cl)n1 | 110% (inactive) | 115 | 107 | 102% (inactive) | 100 | 105 | 100% (inactive) | 103% (inactive) | 119% (inactive) | 119 | 116
CN(C)S(=O)(=O)c1cc(NC(=O)CN2CCOCC2)ccc1Cl | 97.6% (inactive) | 97.3 | 97.7 | 95.3% (inactive) | 99 | 96.4 | 97.2% (inactive) | 97.3% (inactive) | 100% (inactive) | 99.3 | 102
COc1cccc2c1Oc1ncccc1N(C(=O)CCC(=O)NCc1ccccc1)C2 | 99.2% (inactive) | 98.1 | 101 | 97% (inactive) | 95.9 | 97.3 | 103% (inactive) | 102% (inactive) | 98.8% (inactive) | 99.2 | 98.1
Cc1ccc(/C=C/C(=O)c2ccccc(=O)c2O)c(C)c1 | 90.2% (inactive) | 112 | 93.5 | 152% (active) | 146 | 158 | 137% (inactive) | 84.3% (inactive) | 103% (inactive) | 99.2 | 96.8
COc1ccc(C(=O)NC(=S)Nc2ccc(CN3CCOCC3)cc2)cc1 | 101% (inactive) | 98.8 | 99.9 | 99.5% (inactive) | 99.1 | 99.4 | 99% (inactive) | 101% (inactive) | 98.8% (inactive) | 99.2 | 98.1
O=C(O)COc1c(-c2ccc(Cl)cc2)oc2ccccc2c1=O | 97% (inactive) | 95.4 | 97.9 | 99.2% (inactive) | 99.2 | 99.3 | 102% (inactive) | 96% (inactive) | 96.9% (inactive) | 97.2 | 96.1
O=C(Nc1nc2ccc(F)cc2s1)c1ccccn1 | 102% (inactive) | 102 | 99.3 | 185% (active) | 156 | 193 | 116% (inactive) | 107% (inactive) | 99.7% (inactive) | 105 | 92.8
Cc1cccn2c(=O)c(/C=C(\C#N)C(=O)NCc3ccco3)c(N3CCOCC3)nc12 | 100% (inactive) | 101 | 99.6 | 97% (inactive) | 97.5 | 96.2 | 99% (inactive) | 98% (inactive) | 100% (inactive) | 103 | 98.1
CC(C)c1ccc(C(=O)N/N=C/c2cccc(Cl)c2Cl)cc1 | 93.4% (inactive) | 88 | 92.6 | 112% (inactive) | 110 | 116 | 103% (inactive) | 95.7% (inactive) | 87.2% (inactive) | 83 | 85.8
O=C(O)c1ccc(N/N=C/c2c(F)cccc2Cl)cc1 | 99.5% (inactive) | 100 | 98.1 | 124% (inactive) | 121 | 124 | 108% (inactive) | 94% (inactive) | 96.4% (inactive) | 92.7 | 94.5
